Most compounds without a hit are left out; they make up all but 3.2% or so of the library.
rCAG RNA binder = molecules binding r(CAG) RNA repeats | r(CAG) RNA repeat, TO-PRO-1 dye displacement fluorescence | inhibition, % at 3 µM | 370,000 tested, 1.3% active | AID 651821;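 active = inhibition above the plate cutoff, the mean of all test compounds on that plate plus 3 SD, cut at about 35% in these data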;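 also: 0% = DMSO alone and 100% = 100 µM mitoxantrone as full dye displacement; higher means more dye released from RNA so lower well fluorescence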
PRMT1 FP inh = blocks human protein arginine methyltransferase 1; Q99873; recombinant PRMT1, activity-based probe fluorescence polarization; inhibition, % at 2.79 µM; 370,000 tested, 1.3% active; AID 652257;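 active = inhibition above about 21% made by adding two undisclosed values, limit read from the data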
DAGLB inhibitor = blocks human DAGLB lipase activity; AID 504411; HEK293T DAGLB membrane lysate, EnzChek fluorogenic substrate; 340,000 tested, 0.059% active; inhibition, % at 5.17 µM; Q8NCG7; in the data active = inhibition above about 34%;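 also: 0% = enzyme with vehicle and 100% = wells lacking enzyme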
HTRA1 inh = blocks human HTRA1 serine peptidase. inhibition, % at 5.96 µM. 340,000 tested, 0.5% active. AID 504803. Q92743. recombinant HTRA1, FP-rhodamine activity-based probe, fluorescence polarization; in the data active = inhibition above about 36%;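 also: 0% = enzyme with DMSO and 100% = wells lacking enzyme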
Target sequence (Q92743 whole entry, looked up): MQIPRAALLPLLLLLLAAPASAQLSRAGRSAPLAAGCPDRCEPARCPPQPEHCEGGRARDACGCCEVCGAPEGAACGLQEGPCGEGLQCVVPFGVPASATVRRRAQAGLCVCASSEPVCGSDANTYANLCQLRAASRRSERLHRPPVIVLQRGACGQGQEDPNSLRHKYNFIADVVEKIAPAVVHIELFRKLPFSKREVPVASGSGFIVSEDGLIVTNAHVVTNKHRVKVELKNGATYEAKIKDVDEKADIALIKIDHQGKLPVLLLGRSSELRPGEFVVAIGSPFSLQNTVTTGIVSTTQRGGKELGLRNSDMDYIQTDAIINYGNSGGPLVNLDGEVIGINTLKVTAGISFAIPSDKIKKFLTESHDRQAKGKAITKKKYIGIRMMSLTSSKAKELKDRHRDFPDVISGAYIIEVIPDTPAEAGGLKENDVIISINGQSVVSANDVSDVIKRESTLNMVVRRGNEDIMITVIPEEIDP
LEDGF integ inh = blocks HIV-1 LEDGF/p75-dependent DNA integration; TR-FRET IN-LEDGF/p75 DNA integration, Eu/Cy5; inhibition, % at 3.7 µM; 370,000 tested, 0.64% active;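 active = inhibition above the screen-wide mean plus 3 SD, cut at about 13% in these data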;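 also: signal is the Cy5 over europium emission ratio at 671 and 618 nm; 0% = plate median of compound wells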
mABHD4 FP = inhibits mouse alpha/beta hydrolase domain 4 | purified mABHD4, FP-Rh probe fluorescence polarization | inhibition, % at 8.92 µM | 370,000 tested, 0.54% active | AID 720543;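 active = inhibition exceeding the mean over every tested compound plus 3 SD, cut at about 30% in these data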;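 also: 0% = plate median of compound wells and 100% = S159A mutant with DMSO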
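Test system: mABHD4 protein; Read-out basis: % inhibition; Incubation: 45 min + 60 min at 25 °C; Repeats: single replicate; Technique: fluorescence polarization with parallel and perpendicular emission, 525/598 nm; Compound: 8.92 µM, single dose; Benchmarks: full inhibition S159A mutant plus DMSO, zero as sample-well median.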
PRMT1 confirm = confirmation of human PRMT1 inhibitors; recombinant His-PRMT1, activity-based probe fluorescence polarization; inhibition, % at 2.79 µM; 3,300 tested, 42% active; shares compounds with PRMT1 FP inh; AID 687036;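 active = mean inhibition across replicates above the hit cutoff derived for the earlier primary screen, cut at about 22% in these data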
The depositor's hits bear a star; . = not tested or not shown.

SMILES	rCAG RNA binder	PRMT1 FP inh	DAGLB inhibitor	HTRA1 inh	LEDGF integ inh	mABHD4 FP	PRMT1 confirm
CN1C(=O)[C@H]2[C@@H](/C=C/c3ccccc3)N3C(=O)CN(Cc4ccccc4)C(=O)[C@@]3(C)[C@H]2C1=O	1	2	-4	-8	-5	23	.
O=C(CSc1ncccn1)Nc1cccc(S(=O)(=O)N2CCOCC2)c1	4	1	-2	0	1	-7	.
CC(Sc1nnc(C2CC2)n1C1CC1)C(=O)Nc1cccc(S(=O)(=O)N(C)C)c1 (configuration not stated)	2	37*	0	6	2	7	0
O=C1CC(N2CCC(O)CC2)C(=O)N1c1ccc(Br)cc1 (configuration not stated)	-1	57*	-5	3	2	-2	2
Cc1c(C(=O)Nc2cc(S(=O)(=O)N3CCOCC3)ccc2N2CCOCC2)oc2ccccc12	1	-1	0	-4	-4	3	.
CCOC(=S)SCc1cn2cccc(C)c2n1	1	57*	-3	5	-6	-14	12
COc1cc(OC)cc(C(=O)NCC(=O)N2CCN(c3ccc(O)cc3)CC2)c1	12	25*	-1	3	1	5	1
CCCN(CCC)Cc1cc(=O)oc2cc3c(cc12)CCC3	0	5	-9	-5	-1	-2	.
CCCCC(=O)NC(=S)Nc1cc(C(=O)O)ccc1OC	0	0	1	4	3	-4	.
O=C(NCCOc1ccccc1)c1ccccc1NC(=O)C1CCCO1 (configuration not stated)	-5	6	1	-2	-2	10	.
COc1cccc2cc(C(C)N(CCCN3CCOCC3)C(=S)Nc3cc(C)cc(C)c3)oc12 (configuration not stated)	-4	0	-1	-5	9	-5	.
CC(C)(C)c1ccc(O)c(/C=N\O)c1	6	2	-5	4	2	2	.
Cc1ccc(-c2n[nH]c(=S)n2Cc2ccccc2)cc1	3	7	0	-3	-2	3	.
N#CC(C#N)=C1C=CC=CN1/C(=C\c1ccccc1)C(=O)c1cccs1	3	20	2	-8	-7	4	.
Cc1cc(C)c2c(=O)n(CC(=O)N3CCC(N4CCCCC4)CC3)sc2n1	6	78*	0	-1	7	3	4
Cc1ccc(O)c(-c2cc(C(=O)Nc3ccc(S(=O)(=O)N4CC(C)OC(C)C4)cc3)[nH]n2)c1 (configuration not stated)	23	-2	2	-38	2	-34	.
CCC1OC23CCCCC2C(C#N)(C(=N)O3)C1(C#N)C#N (configuration not stated)	-6	14	0	28	1	15	.
Cc1ccc2cc(C#N)c(N3CCN(C(=O)c4cccs4)CC3)nc2c1	1	0	-4	-10	4	-7	.
CC1CCN(c2ccc(S(=O)(=O)N3CCC(C)CC3)cc2N)CC1	-1	-3	-6	-13	3	-10	.
Cc1cccc(NC(c2ccc(C)s2)c2ccc3ccc(C)nc3c2O)n1 (configuration not stated)	2	26*	-1	18	-3	14	28*
COC(=O)c1ccc(OC)c(CSc2nnc(-c3ccc(C(C)(C)C)cc3)o2)c1	1	4	.	.	2	-12	.
CCN(c1ccc(OC)cc1)S(=O)(=O)c1nnc(NC(=O)COc2ccc(C)cc2)s1	.	.	7	-2	.	.	.
Cc1[nH]c(=O)nc(SCc2cccc(Cl)c2)c1C#N	26	1	3	-29	2	-23	.
Cc1ccnc(NC(c2ccsc2)c2ccc3ccc(C)nc3c2O)c1 (configuration not stated)	1	44*	0	16	-19	-4	50*
COc1ccc(C2OC(=O)c3ccccc3S2)cc1 (configuration not stated)	3	38*	-2	1	-2	-9	17
SMILES	rCAG RNA binder	PRMT1 FP inh	DAGLB inhibitor	HTRA1 inh	LEDGF integ inh	mABHD4 FP	PRMT1 confirm
O=C1CC(N2CCC(O)(c3ccc(Cl)cc3)CC2)C(=O)N1 (configuration not stated)	-1	54*	0	-5	6	-7	2
COc1cc(N=c2ssnc2Cl)c(OC)cc1Cl	6	94*	1	6	0	11	91*
C=CCNc1nnc(SC2CC(=O)N(c3ccc(OC)cc3)C2=O)s1 (configuration not stated)	2	83*	0	-1	-7	4	72*
Cc1ccc(-c2nn(-c3ccccc3)cc2/C=C/C(=O)O)o1	14	31*	-1	-9	0	-2	0
CC(C)n1cc(/C=N/Nc2ccc(C(=O)O)cc2)c2ccccc21	25	26*	2	10	-4	17	4
CCOc1ccc(OCC)c(S(=O)(=O)n2cc(C)nc2CC)c1	-8	-7	-1	-2	4	-1	.
CCOC(=O)C1=C(CSc2nc3c(cc2C#N)CCC3)OC(N)=C(C#N)C1c1ccccc1 (configuration not stated)	13	46*	0	-2	6	1	3
CC(=O)Oc1cccc(N2C(=O)C3C4C=CC(C4=C(C)C)C3C2=O)c1 (configuration not stated)	-2	64*	-5	3	-1	0	14
NC(=O)CCN(Cc1ccccc1)S(=O)(=O)c1ccccc1	0	-2	-2	4	3	2	.
Cc1ccc(C2=[N+]([O-])C(C)N(O)C2(C)C)o1 (configuration not stated)	0	-3	2	1	0	-3	.
CCOc1ccc(C(=O)Nc2c3c(nn2-c2cccc(Cl)c2)CS(=O)C3)cc1 (configuration not stated)	-3	1	-1	-4	-1	0	.
Cc1ccc(-c2nnc3n2N=C(c2ccc4ccccc4c2)CS3)cc1	9	-5	.	.	0	-1	.
CCC(C)(C)NC(=O)c1cc(S(=O)(=O)N2CCc3ccccc32)cn1C	0	26*	-4	7	0	-5	4
COc1ccc(S(=O)(=O)NC(C)C(=O)NCc2ccco2)cc1OC (configuration not stated)	-3	4	0	6	-4	-1	.
CC1=C(C(=O)O)N2C(=O)C(NC(=O)c3nn(C)c(C)c3Cl)C2SC1 (configuration not stated)	5	29*	2	-8	1	4	38*
OCCN1CCN(C(=S)c2ccc(Cl)c(Cl)c2)CC1	0	78*	-5	13	-2	11	78*
NS(=O)(=O)c1ccc(NC(=S)NCc2ccco2)cc1	-2	27*	-3	-3	2	-3	10
S=c1[nH]c2ccc(Cc3ccc4[nH]c(=S)[nH]c4c3)cc2[nH]1	14	30*	2	3	3	11	7
COc1ccccc1/C=C/C(=O)Nc1ccc(S(=O)(=O)Nc2cc(C)nc(C)n2)cc1	23	5	-1	-6	2	-12	.

Screening results deposited in PubChem BioAssay by The Scripps Research Institute Molecular Screening Center.
